Data set [1] is described as follows: Effective dose (80%) required to inhibit cholesterol biosynthesis in rat after oral administration. Type of data set: functional. The essentials: (§1)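 Female rats (130 ± 20 g) on reversed lighting, given test compound orally across a dose range in DMSO/HPMC (n = 2). Tritiated mevalonate (2.5 µCi) 1 h post-dose; killed 1 h later. Liver saponified, isohexane-extracted, HPLC radio-profile of sterols. ED50 or ED80 for inhibition of cholesterol biosynthesis derived from dose-response.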

A short description of data set [2]: Inhibition of cholesterol biosynthesis in rat following 2 mg/kg p.o. administration. Type of data set: functional. The following applies: route oral. The essentials:
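Female rats (130 ± 20 g) kept on reversed lighting, dosed orally at 2 mg/kg in DMSO/HPMC (n = 2). Tritiated mevalonate (2.5 µCi) given 1 h later; killed after a further 1 h. Liver saponified in KOH/EtOH 80 °C 2 h, isohexane-extracted, analysed by HPLC. Percent inhibition of cholesterol biosynthesis versus controls, with sterol precursor profile for step selectivity.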

A short description of data set [3]: Compound was tested for its acid dissociation constant. Type of data set: ADME.
Data set [4] can be described thus: Effective dose (50%) required to inhibit cholesterol biosynthesis in rat after oral administration. It is filed as functional. The gist of the method:
as §1

The target of data set [5] is T1, Lanosterol synthase (Rattus norvegicus, UniProt P48450).
T1 sequence (P48450 whole entry): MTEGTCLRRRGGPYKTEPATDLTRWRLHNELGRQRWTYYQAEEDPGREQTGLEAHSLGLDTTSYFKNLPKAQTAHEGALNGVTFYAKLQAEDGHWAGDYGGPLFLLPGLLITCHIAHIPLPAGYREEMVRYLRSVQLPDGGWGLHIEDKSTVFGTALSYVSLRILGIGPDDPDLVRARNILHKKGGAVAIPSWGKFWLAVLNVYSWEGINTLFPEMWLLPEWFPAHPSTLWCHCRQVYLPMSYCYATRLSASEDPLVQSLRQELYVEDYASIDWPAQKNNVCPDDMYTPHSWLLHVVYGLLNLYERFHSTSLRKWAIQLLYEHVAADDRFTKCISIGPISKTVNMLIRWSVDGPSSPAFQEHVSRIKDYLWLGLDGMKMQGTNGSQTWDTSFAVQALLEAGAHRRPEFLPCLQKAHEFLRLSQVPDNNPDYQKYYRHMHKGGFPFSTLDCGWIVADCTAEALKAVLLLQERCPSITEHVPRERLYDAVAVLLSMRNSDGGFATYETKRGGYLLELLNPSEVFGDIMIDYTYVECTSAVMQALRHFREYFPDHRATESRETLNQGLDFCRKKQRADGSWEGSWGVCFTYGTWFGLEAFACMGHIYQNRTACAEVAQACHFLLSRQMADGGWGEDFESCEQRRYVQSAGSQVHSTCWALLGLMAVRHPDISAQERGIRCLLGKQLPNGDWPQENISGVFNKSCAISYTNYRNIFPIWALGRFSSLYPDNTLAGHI
As to the kind of experiment: (§2) In vitro inhibitory activity of the compound against rat microsomal 2,3-Oxidosqualene lanosterol cyclase (OSC). The gist of the method:
(§3)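 Rat liver microsomes (15-20 mg/mL protein stock) diluted in 50 mM phosphate buffer pH 7.4 with Tween. Test compound at serial 10-fold dilutions (10^-5 M, 10^-6 M, etc.) preincubated with microsomes 10 min at 37 °C. Oxidosqualene substrate added, then 1 h incubation. Stopped with ethanolic KOH, saponified 80 °C 2 h, hexane-extracted. IC50 by curve fitting with tight-binding model. Human OSC run the same way.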

For data set [6], the target named is T2, Lanosterol synthase (Rattus norvegicus) (UniProt P48450).
T2 sequence (whole entry): T1 sequence (P48450 whole entry)
As to the kind of experiment: Compound was tested for percent inhibition of OSC at 1 uM concentration in rat. The gist of the method: (§4)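 Rat liver microsomal OSC in phosphate-buffered Tween, pH 7.4, with test compound at 1 µM. Preincubation 10 min at 37 °C, then oxidosqualene added for 1 h. Stopped with ethanolic KOH at 80 °C for 2 h, hexane-extracted. Percent inhibition, n = 2.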

Data set [7] concerns the target T3, Lanosterol synthase (Homo sapiens, UniProt P48449).
T3 sequence (P48449 whole entry): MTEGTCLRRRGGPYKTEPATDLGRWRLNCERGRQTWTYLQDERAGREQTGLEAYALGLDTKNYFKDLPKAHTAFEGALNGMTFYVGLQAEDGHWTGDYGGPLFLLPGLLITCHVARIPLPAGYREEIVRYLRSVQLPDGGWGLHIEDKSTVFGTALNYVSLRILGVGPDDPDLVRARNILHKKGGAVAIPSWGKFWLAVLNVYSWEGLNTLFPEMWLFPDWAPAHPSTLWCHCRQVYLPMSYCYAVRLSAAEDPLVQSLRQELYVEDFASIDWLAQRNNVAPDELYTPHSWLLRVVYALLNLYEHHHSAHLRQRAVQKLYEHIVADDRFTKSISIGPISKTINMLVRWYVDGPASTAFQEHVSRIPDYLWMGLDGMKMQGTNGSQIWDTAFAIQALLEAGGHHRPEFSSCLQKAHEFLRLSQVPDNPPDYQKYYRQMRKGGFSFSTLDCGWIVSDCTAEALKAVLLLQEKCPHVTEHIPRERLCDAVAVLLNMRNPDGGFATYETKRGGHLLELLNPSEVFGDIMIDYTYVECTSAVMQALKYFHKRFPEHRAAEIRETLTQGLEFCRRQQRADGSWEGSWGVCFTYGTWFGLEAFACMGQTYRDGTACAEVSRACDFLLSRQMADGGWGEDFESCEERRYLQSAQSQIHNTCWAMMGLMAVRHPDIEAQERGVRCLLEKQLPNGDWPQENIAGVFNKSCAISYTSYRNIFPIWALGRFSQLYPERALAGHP
As to the kind of experiment: Compound was tested for its inhibition against human OSC enzyme. The gist of the method:
as §3

Data set [8] in a line: Effective dose (50%) required to inhibit cholesterol biosynthesis in rat after administration of a shallow oral dose. Type of data set: functional. The essentials: as §1
A short description of data set [9]: Effective dose (80%) required to inhibit cholesterol biosynthesis in rat after administration of a shallow oral dose. It is filed as functional. The essentials:
as §1

Data set [10] deals with T1, Lanosterol synthase. The experiment in a line: In vitro inhibitory activity of the compound against rat microsomal 2,3-Oxidosqualene cyclase-Lanosterol synthase (OSC). The essentials:
as §3

In data set [11] the target is T2, Lanosterol synthase (Rattus norvegicus). Described as §2. The following applies: concentration not given here. The essentials: as §3
The target is the same in data set [12]. The experiment in a line: In vitro percent inhibitory activity of the compound against rat microsomal OSC enzyme at 1 uM concentration. The gist of the method:
as §4

The target of data set [13] is T1, Lanosterol synthase. The experiment in a line: Compound was tested for its inhibition against rat OSC enzyme. The gist of the method: as §3
Data set [14] has as its target T2, Lanosterol synthase (Rattus norvegicus). The experiment in a line: In vitro percent inhibitory activity against rat microsomal OSC enzyme at 1 uM concentration. The gist of the method:
as §4

The values that follow come from ChEMBL document CHEMBL1133564, “A novel series of 4-piperidinopyridine and 4-piperidinopyrimidine inhibitors of 2,3-oxidosqualene cyclase-lanosterol synthase” (J Med Chem, 2000).

In the case of `O=C(c1ccc(C(F)(F)F)cc1)N1CCC(=Cc2ccc(C3=NCCO3)cc2)CC1`, in [1], the ED80 was 1 mg/kg. The inhibition in vivo (commonly how much of the control response was suppressed) at 2 mg/kg in [2] was 93%. In addition, the pKa (commonly the negative logarithm of the acid dissociation constant) in data set [3] is 4.7. Also, in data set [4], the 50% effect level (ED50) was put at a dose of 0.4 mg/kg. At Lanosterol synthase [5], half-maximal inhibition (IC50) was put at 90 nM.

Consider `O=C(C1CCN(c2ccncc2)CC1)N1CCN(S(=O)(=O)c2cccc(F)c2)CC1`, for which, in data set [2], the inhibition in vivo at 2 mg/kg amounted to 52%.

In [2], `N#Cc1ccc(S(=O)(=O)N2CCN(C(=O)C3CCN(c4ccncc4)CC3)CC2)cc1` yielded an inhibition in vivo at 2 mg/kg of 12%.

In data set [2], `O=C(C1CCN(c2ccncc2)CC1)N1CCN(S(=O)(=O)c2cccc(Br)c2)CC1` came in with an inhibition in vivo at 2 mg/kg of 43%.

Turning to `O=C(C1CCN(c2ccncc2)CC1)N1CCN(S(=O)(=O)c2ccc(Br)cc2)CC1`, in data set [1], the ED80 is above 2 mg/kg. In data set [2], this compound yielded an inhibition in vivo at 2 mg/kg of 69%. The compound further registered a pKa in data set [3] of 9.2. In addition, the ED50 – broadly, the dose that gives a 50% effect, or the effect in half of the subjects – in data set [4] stood at 2 mg/kg. The inhibition (usually the percentage by which the read-out fell short of the control) in [6] stood at 100%. For the same compound, the values for the half-inhibitory concentration (IC50) against Lanosterol synthase [7] and on Lanosterol synthase [5] were 161 nM and 228 nM, respectively.

Compound `O=C(C1CCN(c2ccncc2)CC1)N1CCN(S(=O)(=O)c2ccc(I)cc2)CC1` registered an inhibition in vivo at 2 mg/kg in data set [2] of 52%. Moreover, the pKa in data set [3] was 9.2. Besides, in [8], it took a dose of 2 mg/kg to reach the 50% effect level (ED50). This compound returned an ED80 in [9] below 20 mg/kg. Besides, half-maximal inhibition at Lanosterol synthase [10] (IC50) required 82 nM.

`O=C(c1ccc(Br)cc1)N1CCN(C(=O)C2CCN(c3ccncc3)CC2)CC1` gave an inhibition in [11] of 96%. Further, in [2], the inhibition in vivo at 2 mg/kg came to 28%.

In data set [2], `O=C(C1CCN(c2ccncc2)CC1)N1CCN(S(=O)(=O)c2cccc(C(F)(F)F)c2)CC1` gave an inhibition in vivo at 2 mg/kg of 7%.

On to `Cc1nccc(N2CCC(C(=O)N3CCN(S(=O)(=O)c4ccc(Br)cc4)CC3)CC2)n1`, for which, in data set [1], the ED80 was found to be 1.2 mg/kg. Also, in data set [2], the inhibition in vivo at 2 mg/kg worked out at 83%. In data set [3], the pKa was 7.2. Also, in [12], the inhibition is 76%. Besides, the 50% effect level in data set [4] (ED50) was put at a dose of 0.3 mg/kg. The results for the IC50 on Lanosterol synthase [13] and against Lanosterol synthase [7] were 398 nM and 112 nM, respectively.

The compound `Cc1ccc(S(=O)(=O)N2CCN(C(=O)C3CCN(c4ccncc4)CC3)CC2)cc1` yielded an inhibition in vivo at 2 mg/kg in [2] of 66%.

Compound `O=C(C1CCN(c2ccncc2)CC1)N1CCN(S(=O)(=O)c2ccc(F)cc2F)CC1` had an inhibition in vivo at 2 mg/kg in [2] of 10%.

For the compound `O=C(C1CCN(c2ccncc2)CC1)N1CCN(S(=O)(=O)c2ccccc2)CC1`, the inhibition in vivo at 2 mg/kg in data set [2] was found to be 53%. The IC50 (in general, the concentration at which inhibition is half-maximal) on Lanosterol synthase [7] was determined as 143 nM; on Lanosterol synthase [5], 326 nM.

The compound `CCC(C)(C)C(=O)O[C@H]1C[C@@H](C)C=C2C=C[C@H](C)[C@H](CC[C@@H]3C[C@@H](O)CC(=O)O3)[C@H]21` [SIMVASTATIN] returned an ED80 in data set [1] of 1.2 mg/kg.

As for `O=C(C1CCN(c2ccncn2)CC1)N1CCN(S(=O)(=O)c2ccc(Br)cc2)CC1`, the ED80 in [1] is 1.4 mg/kg. The compound further returned an inhibition in vivo at 2 mg/kg in data set [2] of 81%. The pKa in data set [3] was 6.1. For the same compound, in data set [12], the inhibition came out at 100%. This compound also had an ED50 in data set [4] of 0.5 mg/kg. Moreover, the IC50 on Lanosterol synthase [13] amounted to 116 nM; on Lanosterol synthase [7], 37 nM.

`O=C(C1CCN(c2ncccn2)CC1)N1CCN(S(=O)(=O)c2ccc(Br)cc2)CC1`: in [14], the inhibition amounted to 8%. The compound also returned an inhibition in vivo at 2 mg/kg in [2] of 23%.

As to `O=C(C1CCN(c2ccnnc2)CC1)N1CCN(S(=O)(=O)c2ccc(Br)cc2)CC1`, in [2], testing at 2 mg/kg gave an inhibition in vivo of 54%.

In data set [2], `COc1ccc(S(=O)(=O)N2CCN(C(=O)C3CCN(c4ccncc4)CC3)CC2)cc1` had an inhibition in vivo at 2 mg/kg of 38%.

The compound `O=C(c1ccc(Cl)cc1)c1ccc(OC2CN3CCC2CC3)cc1` (centres undefined) displayed a pKa in data set [3] of 9.1. The compound also yielded an ED50 in [4] of 2 mg/kg.

`O=C(C1CCN(c2ccncc2)CC1)N1CCN(Cc2ccc(Br)cc2)CC1` yielded an inhibition in data set [11] of 100%. The compound also registered an inhibition in vivo at 2 mg/kg in data set [2] of 48%. In [4], this compound showed an ED50 of 1.8 mg/kg.

With `O=C(C1CCN(C2=NCCO2)CC1)N1CCN(S(=O)(=O)c2ccc(Br)cc2)CC1`, the inhibition in data set [11] worked out at 87%. In [2], this compound registered an inhibition in vivo at 2 mg/kg of 82%.

Compound `O=C(C1CCN(c2ccncc2)CC1)N1CCN(S(=O)(=O)c2ccc(F)cc2)CC1` came in with an inhibition in vivo at 2 mg/kg in [2] of 46%.

With `O=C(C1CCN(C2=NCCS2)CC1)N1CCN(S(=O)(=O)c2ccc(Br)cc2)CC1`, in data set [2], the inhibition in vivo at 2 mg/kg came out at 81%. Further, the inhibition in [12] was determined as 100%.

For the compound `Cc1nsc(N2CCC(C(=O)N3CCN(S(=O)(=O)c4ccc(Br)cc4)CC3)CC2)n1`, the inhibition in vivo at 2 mg/kg in data set [2] was 9%. For the same compound, the inhibition in [12] turned out to be 3%.
